Reference: ChEMBL document CHEMBL1799960, “Diadenosine 5',5''-(boranated)polyphosphonate analogues as selective nucleotide pyrophosphatase/phosphodiesterase inhibitors” (J Med Chem, 2010)
The source made the active and inactive calls. No cut-off for these calls is given here.

Columns and labels:
[1] = target: T1, Ectonucleoside triphosphate diphosphohydrolase 2 (Homo sapiens) (UniProt Q9Y5L3); test: Activity of human NTPDase2 expressed in COS7 cells assessed as amount of inorganic phosphate released using ATP as the substrate at 100 uM after 15 mins by malachite green reagent method; format: cell-based; settings: COS-7
T1 sequence (whole entry): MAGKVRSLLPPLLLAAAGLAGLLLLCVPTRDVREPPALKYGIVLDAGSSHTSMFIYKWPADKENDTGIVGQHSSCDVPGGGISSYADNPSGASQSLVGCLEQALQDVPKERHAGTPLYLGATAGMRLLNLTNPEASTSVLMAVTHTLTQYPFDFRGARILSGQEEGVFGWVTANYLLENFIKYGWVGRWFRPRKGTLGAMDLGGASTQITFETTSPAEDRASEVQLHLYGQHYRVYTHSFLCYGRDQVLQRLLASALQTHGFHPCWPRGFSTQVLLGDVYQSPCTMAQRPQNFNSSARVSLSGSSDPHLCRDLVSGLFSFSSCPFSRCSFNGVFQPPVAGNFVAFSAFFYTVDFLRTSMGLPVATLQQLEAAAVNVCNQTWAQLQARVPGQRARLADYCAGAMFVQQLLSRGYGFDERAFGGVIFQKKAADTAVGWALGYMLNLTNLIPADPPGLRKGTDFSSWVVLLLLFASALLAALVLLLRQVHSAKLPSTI
How it was run: (§1)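 Crude membrane-enriched protein extract of transiently transfected COS-7 cells, preincubated 3 min at 37 °C in Tris-Ringer buffer pH 7.3. Reaction started with 100 μM ATP, or with the analogue alone at 100 μM to test it as substrate. Stopped after 15 min with malachite green reagent; released Pi read at 630 nm. Mean ± SD, n = 3.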

[2] = target: T2, P2Y purinoceptor 11 (Homo sapiens) (UniProt Q96G91); test: Agonist activity at GFP tagged-human P2Y11 receptor expressed in human 1321N1 cells assessed as elevation in calcium level at 50 uM after 30 mins by fluorescence spectrophotometric analysis; format: functional, cell-based
T2 sequence (whole entry): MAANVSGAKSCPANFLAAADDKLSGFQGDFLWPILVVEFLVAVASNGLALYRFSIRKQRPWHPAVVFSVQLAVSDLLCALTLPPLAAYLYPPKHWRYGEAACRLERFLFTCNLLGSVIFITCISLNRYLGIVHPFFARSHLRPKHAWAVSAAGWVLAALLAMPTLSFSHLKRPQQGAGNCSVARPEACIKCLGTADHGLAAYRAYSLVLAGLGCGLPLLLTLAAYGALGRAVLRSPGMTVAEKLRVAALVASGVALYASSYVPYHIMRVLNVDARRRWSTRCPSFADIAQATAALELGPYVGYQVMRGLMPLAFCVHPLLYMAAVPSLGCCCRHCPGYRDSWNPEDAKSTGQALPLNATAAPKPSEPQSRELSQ

[3] = target: T3, Ectonucleoside triphosphate diphosphohydrolase 3 (Homo sapiens) (UniProt O75355); test: Activity of human NTPDase3 expressed in COS7 cells assessed as amount of inorganic phosphate released using ATP as the substrate at 100 uM after 15 mins by malachite green reagent method; format: cell-based; settings: COS-7; how it was run: as §1
T3 sequence (whole entry): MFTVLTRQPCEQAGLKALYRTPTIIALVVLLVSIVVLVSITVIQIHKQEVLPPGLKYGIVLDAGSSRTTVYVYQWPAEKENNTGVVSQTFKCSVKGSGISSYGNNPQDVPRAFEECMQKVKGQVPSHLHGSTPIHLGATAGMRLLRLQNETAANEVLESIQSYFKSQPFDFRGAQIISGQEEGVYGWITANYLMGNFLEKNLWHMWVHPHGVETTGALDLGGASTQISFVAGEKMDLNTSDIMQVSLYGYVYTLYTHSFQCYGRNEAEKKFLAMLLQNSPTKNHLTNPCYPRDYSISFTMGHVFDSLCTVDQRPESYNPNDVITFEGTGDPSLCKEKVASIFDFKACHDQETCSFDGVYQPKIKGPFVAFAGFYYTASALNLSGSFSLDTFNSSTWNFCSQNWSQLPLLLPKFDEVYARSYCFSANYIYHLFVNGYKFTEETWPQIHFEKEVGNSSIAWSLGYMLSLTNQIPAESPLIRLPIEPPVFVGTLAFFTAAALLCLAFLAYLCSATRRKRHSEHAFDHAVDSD

Structure (SMILES): BP(=O)(OP(=O)(O)CP(=O)(O)OC[C@H]1O[C@@H](n2cnc3c(N)ncnc32)C[C@@H]1O)OP(=O)(O)CP(=O)(O)OC[C@H]1O[C@@H](n2cnc3c(N)ncnc32)C[C@@H]1O
- Activity [1]: 0.2%
- Activity [2]: inactive

Structure (SMILES): Nc1ncnc2c1ncn2[C@@H]1O[C@H](COP(=O)(O)CP(=O)(O)OP(=O)(O)CP(=O)(O)OC[C@H]2O[C@@H](n3cnc4c(N)ncnc43)[C@H](O)[C@@H]2O)[C@@H](O)[C@H]1O
- Activity [1]: 0.1%
- Activity [3]: 5.3%

Structure (SMILES): Nc1ncnc2c1ncn2[C@H]1C[C@H](O)[C@@H](COP(=O)(O)CP(=O)(O)OP(=O)(O)CP(=O)(O)OC[C@H]2O[C@@H](n3cnc4c(N)ncnc43)C[C@@H]2O)O1
- Activity [2]: inactive
- Activity [3]: 1.8%
